Experimental findings from ChEMBL document CHEMBL1151906, “Discovery and structure-activity relationships of pentanedioic acid diamides as potent inhibitors of 11beta-hydroxysteroid dehydrogenase type I” (Bioorg Med Chem Lett, 2009) are described below.

Each structure is given as a SMILES string. Values after ≈ are worked out from the molar mass of the structure shown.

Data set [1] is described as follows: Half life in rat plasma at 0.2 mg/kg, iv and 0.5 mg/kg, po. The format is ADME, organism-based. The essentials: (§1)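 Male rats given a low-dose cassette (cocktail): 0.2 mg/kg i.v. and 0.5 mg/kg p.o.; plasma PK parameters are means of 3 rats. Unchanged drug recovered in faeces collected 0–24 h after each route.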
In data set [2] the target is 11-beta-hydroxysteroid dehydrogenase 1 (Rattus norvegicus, UniProt P16232). Put plainly: Inhibition of 11beta-HSD1 in rat liver microsome. The format is microsomes. The essentials:
(§2)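 Liver microsome fractions (2.5 µg) used as the enzyme source. Run in 30 mM Hepes pH 7.4 with 1 mM EDTA, 1 mM G-6P and cortisone/NADPH (200 nM/200 µM). Incubated 150 min at 37 °C, stopped with 18β-glycyrrhetinic acid, cortisol read by HTRF.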
For orientation: Liver microsomes are a subcellular fraction often used to study metabolism.

Data set [3] deals with T1, 11-beta-hydroxysteroid dehydrogenase 1 (Mus musculus, UniProt P50172). Put plainly: Inhibition of 11beta-HSD1 in mouse 3T3L1 cells assessed as cortisol level by HTRF assay. The data set is classed as cell-based, 3T3-L1. The method in brief: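 3T3L1 cells differentiated 5 days into adipocytes, then cultured 4 days before 150 min exposure to compound (10^-5–10^-7 M). Cortisol in the culture supernatant is measured by HTRF to give 11β-HSD1 activity.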
On the technique in general: Time-resolved FRET reads energy transfer from a long-lived donor to a nearby acceptor.

The target in data set [4] is T2, 11-beta-hydroxysteroid dehydrogenase type 2 (Homo sapiens, UniProt P80365).
T2 sequence (P80365 whole entry): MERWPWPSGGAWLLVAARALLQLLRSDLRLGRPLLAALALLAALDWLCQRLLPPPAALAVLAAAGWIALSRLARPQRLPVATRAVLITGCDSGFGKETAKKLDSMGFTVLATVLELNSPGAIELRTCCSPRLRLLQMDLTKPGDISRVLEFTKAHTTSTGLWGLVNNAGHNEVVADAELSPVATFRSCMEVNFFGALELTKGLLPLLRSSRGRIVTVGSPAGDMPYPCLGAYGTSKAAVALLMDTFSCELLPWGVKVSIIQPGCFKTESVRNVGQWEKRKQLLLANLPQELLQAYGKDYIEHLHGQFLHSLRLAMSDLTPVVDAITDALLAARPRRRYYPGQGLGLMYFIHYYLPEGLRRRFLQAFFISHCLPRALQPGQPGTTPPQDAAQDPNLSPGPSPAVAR
Kind of data set: Inhibition of human recombinant 11beta-HSD2 expressed in Escherichia coli assessed as cortisol level after 60 mins by HTRF assay. The method in brief:
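Enzyme is recombinant human 11β-HSD2 (E. coli-expressed) in 50 mM Tris pH 7.8 with 1 mM MgCl2 and 0.5 mM NAD. Reaction starts with 20 nM cortisol, runs at room temperature, and is stopped with carbenoxolone 10 µM. Cortisol is quantified by HTRF.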

Data set [5] can be described thus: Drug absorption in rat assessed as recovery of unchanged drug in feces at 0.2 mg/kg, iv after 24 hrs. The format is ADME, organism-based. Also noted: dose 0.2 mg/kg, route intravenous. To be noted: faeces, read-out: Drug uptake. The method in brief:
as §1

The nature of data set [6]: Solubility in water. The data set is classed as physicochemical.
Data set [7] in a line: Volume of distribution at steady state in rat at 0.2 mg/kg, iv and 0.5 mg/kg, po. The format is ADME, organism-based. To be noted: in vivo, read-out: Vdss. The method in brief:
as §1

Data set [8] deals with T3, 11-beta-hydroxysteroid dehydrogenase 1 (Homo sapiens, UniProt P28845). Put plainly: Inhibition of human recombinant 11beta-HSD1 expressed in Escherichia coli assessed as cortisol level after 150 mins by HTRF assay.
Target sequence in this assay (P28845 whole entry): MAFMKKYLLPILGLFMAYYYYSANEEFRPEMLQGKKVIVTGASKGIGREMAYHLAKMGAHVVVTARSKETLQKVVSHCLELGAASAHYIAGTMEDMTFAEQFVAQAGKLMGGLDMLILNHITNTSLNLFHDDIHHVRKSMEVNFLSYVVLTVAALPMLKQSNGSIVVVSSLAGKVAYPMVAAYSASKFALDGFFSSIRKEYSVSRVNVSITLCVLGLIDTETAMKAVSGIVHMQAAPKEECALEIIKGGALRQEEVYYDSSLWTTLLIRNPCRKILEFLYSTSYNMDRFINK
For data set [9], the target named is T1, 11-beta-hydroxysteroid dehydrogenase 1. Put plainly: Inhibition of 11beta-HSD1 in mouse liver microsome. The method in brief: as §2
Data set [10] in a line: Clearance in rat at 0.2 mg/kg, iv and 0.5 mg/kg, po. The data set is classed as ADME, organism-based. To be noted: in vivo. The essentials: as §1
Data set [11] in a line: Protein binding in human serum. The format is ADME, cell-free. To be noted: read-out: PB (converted).
Data set [12] is described as follows: Bioavailability in rat at 0.2 mg/kg, iv and 0.5 mg/kg, po. The format is ADME, organism-based. The following applies: in vivo. The essentials: as §1
A short description of data set [13]: Drug absorption in rat assessed as recovery of unchanged drug in feces at 0.5 mg/kg, po after 24 hrs. The data set is classed as ADME, organism-based. Also noted: dose 0.5 mg/kg, route oral. The following applies: faeces, read-out: Drug uptake. The method in brief: as §1
Data set [14] deals with T3, 11-beta-hydroxysteroid dehydrogenase 1. To be noted: at 1 µM.
Target sequence in this assay (P28845 whole entry, looked up): as the sequence (P28845 whole entry) above
Data set [15] shares this target. Kind of data set: Inhibition of human 11beta-HSD1.
Target sequence in this assay (P28845 whole entry): as above

A word on the half-life: it is the time in which the quantity being followed falls by half. A high value points to slow decline. A word on the IC50: it is the concentration needed to halve the response being measured. Broadly, the solubility is how much of the substance goes into solution per volume. Low readings indicate little dissolved substance, high ones much dissolved substance. For orientation: bioavailability means dose-corrected exposure relative to a reference, in per cent. Read a high bioavailability as much systemic uptake. The inhibition is the share of the control response that was lost under treatment. Read a high inhibition as a response far below the control.

T1 sequence (P50172 whole entry): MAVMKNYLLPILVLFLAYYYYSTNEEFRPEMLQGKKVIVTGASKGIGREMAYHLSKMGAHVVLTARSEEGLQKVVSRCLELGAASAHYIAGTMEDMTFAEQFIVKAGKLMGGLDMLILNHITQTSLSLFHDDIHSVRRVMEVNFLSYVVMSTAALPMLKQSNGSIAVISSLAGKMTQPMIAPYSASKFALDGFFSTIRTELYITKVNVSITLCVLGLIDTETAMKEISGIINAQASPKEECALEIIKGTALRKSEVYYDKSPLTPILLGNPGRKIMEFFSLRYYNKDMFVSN
Chain of 11-beta-hydroxysteroid dehydrogenase 1 (Rattus norvegicus, UniProt P16232) (P16232 whole entry): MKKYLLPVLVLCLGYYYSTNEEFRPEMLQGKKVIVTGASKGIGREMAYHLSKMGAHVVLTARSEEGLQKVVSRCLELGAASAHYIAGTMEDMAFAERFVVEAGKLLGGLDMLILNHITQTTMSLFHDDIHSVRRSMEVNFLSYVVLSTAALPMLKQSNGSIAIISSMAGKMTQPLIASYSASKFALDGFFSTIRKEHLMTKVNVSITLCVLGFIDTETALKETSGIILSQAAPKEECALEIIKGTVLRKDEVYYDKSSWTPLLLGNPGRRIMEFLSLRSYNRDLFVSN

`CC(C)(CC(=O)NC1CC1)CC(=O)N[C@H]1C2CC3CC1C[C@](O)(C3)C2` showed a half-life in data set [1] of 72 min. Moreover, the IC50 in data set [2] was 980 nM; in [3], < 100 nM; in data set [4] it was > 10000 nM; in [8], 8 nM; in data set [9] it was 88 nM. Moreover, the dose excreted at 24 h in data set [5] is 20%; in data set [13], 22%. The compound further gave a solubility in data set [6] of 597 µg/mL (≈ 1710 µM). For the same compound, the Vd in data set [7] was 2.7 L/kg. This compound also showed a clearance in data set [10] of 30 mL/min/kg. The fraction unbound in [11] is 0.6. Also, the bioavailability in data set [12] stood at 30%.
For `CC(C)(CC(=O)NC1CC1)CC(=O)N[C@H]1C2CC3CC1C[C@](C(=O)O)(C3)C2`, in [8], the half-maximal inhibitory concentration (IC50) was > 1000 nM.
As to `CN1CCN(C(=O)CC2(CC(=O)O)CCCC2)CC1`, the inhibition in data set [14] came out at 0%.
Regarding `O=C(CCCC(=O)NC1C2CC3CC(C2)CC1C3)NC1CC1` (stereo unspecified), the IC50 in [8] is > 1000 nM.
In the case of `CC(C)(CC(=O)NC1CC1)CC(=O)N[C@H]1C2CC3CC1C[C@@](O)(C3)C2`, the IC50 in data set [8] was found to be 550 nM.
The compound `CC(C)(CC(=O)NC1CC1)CC(=O)N[C@H]1C2CC3CC1C[C@](C(N)=O)(C3)C2` showed a half-life in data set [1] of 36 min. Besides, the IC50 is 31 nM in [2]; < 1000 nM in [3]; > 10000 nM in data set [4]; 8 nM in data set [8]; 10 nM in data set [9]. For the same compound, the dose excreted at 24 h amounted to 24% in data set [5] and 50% in data set [13]. For the same compound, the solubility in data set [6] stood at 491 µg/mL (≈ 1310 µM). Also, the Vd in data set [7] worked out at 3.1 L/kg. Also, the clearance in data set [10] was 55 mL/min/kg. For the same compound, the fraction unbound in data set [11] is > 0.8. Besides, the bioavailability in [12] came to 10%.
In data set [15], `O=C(O)CC1(CC(=O)NCc2ccc(F)cc2Cl)CCCC1` came in with a half-maximal inhibitory concentration (IC50) of 1200 nM.
